Only some compounds are listed: those with a hit (about 3.4% of all), similar ones and a draw of the others.
CHRM1 agonist: human M1 muscarinic receptor agonists, primary screen, Fluo-8 calcium fluorescence, CHO-K1 cells, HTS | CHO-K1 hM1, agonist mode; 0% DMSO, 100% acetylcholine EC100 | activation, % at 3 µM | 0.33% of 360,000 active | AID 588814, 2011;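 active means activation above the run's mean compound activation plus 3 SD, cut at about 16% in these data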;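 further: peak over basal fluorescence ratio within a 140 s kinetic read after compound addition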
CHRM1 antagonist: human M1 muscarinic receptor antagonists, primary screen, CHO-K1 cells, Fluo-8 calcium fluorescence, 1536-well; 1.3% of 360,000 active; AID 588852, 2011; CHO-K1 hM1, ACh EC80 antagonist; inhibition, % at 3 µM;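 active means percent inhibition above its own plate's cutoff, namely the mean of that plate's compound wells plus 3 SD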;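 further: peak over basal fluorescence ratio during 140 s after agonist addition; 0% = ACh EC80 plus DMSO and 100% = DMSO alone without agonist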
CHRM1 PAM: human M1 muscarinic receptor positive allosteric modulators, primary screen, CHO-K1 cells, Fluo-8 calcium fluorescence, 1536-well. activation, % at 3 µM. CHO-K1 hM1, ACh EC20; 0% = ACh EC20, 100% = maximal ACh. AID 588819, 2011. Muscarinic acetylcholine receptor M1 (Homo sapiens), P11229. 0.088% of 360,000 active; in the data active means activation above about 19%, passing the limit was not always enough
TAAR1 antagonist: human TAAR1 antagonists, primary screen, Fluo-8 calcium fluorescence, CHO RD-HGA16 cells. AID 624466, 2012. inhibition, % at 3 µM. antagonist. Trace amine-associated receptor 1 (Homo sapiens), Q96RJ0. 1.5% of 360,000 active;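 active means inhibition above a per-plate cutoff, the mean inhibition of test compounds on that plate plus 3 SD, cut at about 49% in these data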;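 further: 0% = DMSO plus EC80 beta-PEA response and 100% = DMSO alone without agonist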
Target sequence (Q96RJ0 whole entry, looked up): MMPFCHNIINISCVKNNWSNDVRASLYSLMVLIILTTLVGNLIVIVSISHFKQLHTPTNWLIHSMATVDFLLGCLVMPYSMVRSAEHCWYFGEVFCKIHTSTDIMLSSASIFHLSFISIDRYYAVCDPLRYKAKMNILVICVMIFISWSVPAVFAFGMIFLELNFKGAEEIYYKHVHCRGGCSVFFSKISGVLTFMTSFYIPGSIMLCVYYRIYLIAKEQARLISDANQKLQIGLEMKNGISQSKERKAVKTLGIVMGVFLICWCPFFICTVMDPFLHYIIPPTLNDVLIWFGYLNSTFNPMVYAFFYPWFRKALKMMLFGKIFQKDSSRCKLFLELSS
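System: CHO RD-HGA16 cells bearing hTAAR1. Reagent: EC80 β-phenethylamine stimulus. Schedule: seeding 17-24 h prior, 75-min 37 °C, 30-min RT dye loading. Signal: Fluo-8 intracellular calcium dye fluorescence, real-time kinetic reads. Read-out: % inhibition from peak post-agonist over basal fluorescence ratio. Benchmarks: vehicle wells and EC80 agonist wells. Replicates: n of 1.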
TAAR1 ag: human TAAR1 agonists, primary screen, Fluo-8 calcium fluorescence, CHO RD-HGA16 cells. Trace amine-associated receptor 1 (Homo sapiens), Q96RJ0. vehicle wells 0%, saturating PEA agonist 100%. activation, % at 3 µM. 0.99% of 360,000 active. AID 624467, 2012;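 active means activation above the mean activation of all test compounds in the run plus 3 SD, cut at about 38% in these data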
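Benchmarks: low control DMSO, high control PEA (EC100); System: CHO RD-HGA16 cells carrying human TAAR1 plus Gα16; Detection: Fluo-8 fluorescence, 5 s baseline then 140 s kinetic read; Schedule: 17-24 h plating, Fluo-8 75 min 37 °C, 30 min RT; Read-out basis: % activation from peak over basal fluorescence ratio, DMSO-to-PEA scaled.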
Active calls of the source: *.

Results for COC(=O)[C@@]12C[C@@H](CC(=O)NCc3cccs3)C(=O)N(Cc3cccc4ccccc34)C1=CCC(C)(C)C2 ?
TAAR1 antagonist: 1; TAAR1 ag: 3

What do the screens show for `COC(=O)c1ccc(CN2CCN(C3CCCC3)C(CCO)C2)cc1` (stereo unspecified)?
CHRM1 agonist: -14; CHRM1 antagonist: 92*; CHRM1 PAM: -32; TAAR1 antagonist: -15; TAAR1 ag: 4

Results for CN(CC(=O)Nc1cccc(F)c1)CC(=O)Nc1cccc2ccccc12 ?
CHRM1 agonist: -1; CHRM1 antagonist: 25; CHRM1 PAM: -13; TAAR1 antagonist: 59*; TAAR1 ag: 46*

Results for Cc1nc(NC(=O)COC(=O)CNC(=O)c2ccco2)c(Cl)cc1Cl ?
CHRM1 agonist: -3; CHRM1 antagonist: 0; CHRM1 PAM: 3; TAAR1 antagonist: -18; TAAR1 ag: 5

How did CC(=O)N1CCN(C(=O)/C(C#N)=C/c2ccc3c(c2)OCO3)CC1 do in these assays?
CHRM1 agonist: 4; CHRM1 antagonist: -29; CHRM1 PAM: 34*; TAAR1 antagonist: -9; TAAR1 ag: 3

How did CC1CCN(C(=O)CCn2c(=O)oc3ccc(Cl)cc32)CC1 do in these assays?
CHRM1 agonist: 2; CHRM1 antagonist: -22; CHRM1 PAM: 28*; TAAR1 antagonist: -17; TAAR1 ag: 1

Results for COC(=O)C1=C(C)N(Cc2ccccc2C(F)(F)F)C(=NCc2ccc3c(c2)OCO3)NC1c1cccc(F)c1 (stereo unspecified) ?
TAAR1 antagonist: 9; TAAR1 ag: 11

Results for CC1=CC(C)(C)N(C(=O)CNC2CCCCC2)c2cc(C)ccc21 ?
CHRM1 agonist: -6; CHRM1 antagonist: 99*; CHRM1 PAM: -24; TAAR1 antagonist: -9; TAAR1 ag: 15

How did N#CCCN1CCN(C(=S)c2ccc(-c3cc(Cl)ccc3Cl)o2)CC1 do in these assays?
CHRM1 agonist: -3; CHRM1 antagonist: 30*; CHRM1 PAM: -9; TAAR1 antagonist: 24; TAAR1 ag: -1

What do the screens show for `COc1ccc(C(C(=O)OC(C)CN(C)C)c2ccccc2)cc1` (stereo unspecified)?
CHRM1 agonist: -6; CHRM1 antagonist: 32*; CHRM1 PAM: -19; TAAR1 antagonist: -2; TAAR1 ag: 0

Results for O=C(Nc1nc2cc3c(cc2s1)OCCO3)c1cccc(N2C(=O)CCC2=O)c1 ?
CHRM1 agonist: -1; CHRM1 antagonist: -1; CHRM1 PAM: 4; TAAR1 antagonist: 38; TAAR1 ag: 9

Results for COc1ccc(Cc2c(-c3ccc(OC)c(OC)c3)nc3cc(C)c(Br)c(C)n23)c(C)c1 ?
TAAR1 antagonist: -16; TAAR1 ag: 1

How did CC(C)(C)NC(=O)C(C1CC1)n1c(=O)c(-c2ccco2)nc2ccccc21 (stereo unspecified) do in these assays?
TAAR1 antagonist: -12; TAAR1 ag: 0

How did O=C1N=c2ccccc2=C1c1sc(=S)n(NC(=O)c2cccc(O)c2)c1O do in these assays?
CHRM1 agonist: -3; CHRM1 antagonist: 31; CHRM1 PAM: -14; TAAR1 antagonist: 51*; TAAR1 ag: 18

How did NNC(=O)c1nnn(-c2nonc2N)c1-c1cccs1 do in these assays?
CHRM1 agonist: 2; CHRM1 antagonist: -29; CHRM1 PAM: 22*; TAAR1 antagonist: -25; TAAR1 ag: 16

How did COc1ccc(OC)c(NC(=O)Nc2cccc3ccccc23)c1 do in these assays?
CHRM1 agonist: -6; CHRM1 antagonist: -1; CHRM1 PAM: 2; TAAR1 antagonist: -6; TAAR1 ag: 2

How did CCOC(=O)c1ccc2ncc(C(=O)OCC)c(NCCN3CCOCC3)c2c1 do in these assays?
CHRM1 agonist: -8; CHRM1 antagonist: -7; CHRM1 PAM: 2; TAAR1 antagonist: 2; TAAR1 ag: 3

Results for Cc1cc(C)c(S(N)(=O)=O)c(C)c1N(C)S(=O)(=O)c1ccccc1 ?
CHRM1 agonist: -4; CHRM1 antagonist: -4; CHRM1 PAM: 10; TAAR1 antagonist: 11; TAAR1 ag: 2

Assay outcomes deposited in PubChem BioAssay by The Scripps Research Institute Molecular Screening Center.
